# Assay outcomes deposited in PubChem by several laboratories.
# Measles CPE: protection of cells from measles virus; hit rate 1.5% among 140,000; protection (pct of control), % at 4 µM; Measles virus-infected cells, CPE protection, absorbance; in the data active = protection mostly above about 24%, no sharp cut-off; inactive = mostly below about 26%
# Yeast lifespan up: extends the lifespan of yeast; S. cerevisiae growth with nicotinamide, OD615; deaD strain in restrictive glucose medium; inhibition of the nicotinamide effect, % at 10 µM; hit rate 0.68% among 130,000; AID 775;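 active = inhibition above a set limit, placed 3 SD over the median of all compounds, cut at about 26% in these data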;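 also: 0% = nicotinamide-treated wells and 100% = cells grown without nicotinamide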
#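 Test system: DeaD-strain S. cerevisiae / Buffer or medium: restrictive glucose medium / Also added: nicotinamide 1.5 mM / Doses: one concentration, 10 µM, DMSO 0.25% / Schedule: 48 h at 30 °C / Signal: OD615 measurement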
# Yeast growth inh: reduces growth of yeast BB579 in restrictive medium. S. cerevisiae BB579 growth, OD615, 48 h. inhibition, % at 10 µM. hit rate 0.51% among 140,000;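 active = inhibition above a set limit, 3 SD over the mean compound inhibition, cut at about 44% in these data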
#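 System: Saccharomyces cerevisiae DeaD strain BB579, replicative lifespan model yeast. Buffer or medium: restrictive glucose-based CSMM-D medium. Doses: one dose, 10 µM compound with 0.25% DMSO. Timing: 4 h preincubation and 48 h exposure at 30 °C. Detection: turbidity as optical density at 615 nm. Benchmarks: amphotericin B 10 µg/mL, positive.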
# RAM inhibit: blocks the yeast RAM network | inhibition, % at 50 µM | S. cerevisiae dse1pr::URA3 reporter, 5-FOA growth OD615, 2 d; analog-sensitive cbk1-as2 kinase mutant strain | hit rate 1.8% among 190,000;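 active = inhibition above a set limit, 3 SD over mean compound inhibition, cut at about 8.4% in these data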;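 also: 0% = DMSO-only wells with no growth and 100% = 10 µM 1-NA-PP1 full growth; inhibition rescues growth on 5-FOA so higher OD means more RAM inhibition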
# Starred values were filed as active, the others as inactive; . = not tested or not shown. Shown are actives, neighbours in structure and some others; about 3.6% of the full set was active somewhere.
SMILES,Measles CPE,Yeast lifespan up,Yeast growth inh,RAM inhibit
COc1ccc(O)c(C(=O)CC(=O)c2ccc(F)cc2)c1,8,-22,-2,0
Cc1nn(-c2ccccc2)c(N2CCCC2)c1/C=N/Nc1ccc(S(=O)(=O)Nc2ccccc2)cc1[N+](=O)[O-],5,4,-8,9.0*
COc1ccc(CC(=O)Nc2c3c(nn2-c2cccc(Cl)c2)CS(=O)(=O)C3)cc1,2,0,-37,9.2*
COCCOC(=O)c1c(C)oc2ccc(OS(C)(=O)=O)cc12,.,.,.,2
Cn1c(N)c(C(=O)COC(=O)COc2ccccc2C#N)c(=O)n(C)c1=O,.,.,.,4
COCCCNC(=O)c1c(N)n(/N=C/c2cccs2)c2nc3ccccc3nc12,3,-12,-48,8.7*
COc1ccc(-c2cc(C(F)(F)F)nc(NCc3ccco3)n2)cc1OC,4,0,-58,3
CCc1cc(C(=O)OC)c(NC(=O)c2cc(Br)cs2)s1,9,-14,-33,10*
COc1ccc(-n2c(C)cc(C(=O)Cn3nnc4ccccc4c3=O)c2C)cc1,.,-1,-39,1
CC(C)C(NC(=O)c1ccc(C(C)(C)C)cc1)C(=O)Nc1cccc(S(N)(=O)=O)c1 (configuration not stated),.,.,.,0
Cc1ccc(NC(=O)c2cc(S(=O)(=O)NCCC3=CCCCC3)ccc2F)cc1F,.,-3,-14,3
CNC(=O)c1oc(-c2ccccc2)nc1C,.,.,.,2
O=C(OCn1ncc(Cl)c(Cl)c1=O)c1cccc(C(F)(F)F)c1,4,-13,62*,3
COc1ccc(C2C(C(C)=O)=C(C)N=c3s/c(=C\c4cc(C)n(C)c4C)c(=O)n32)c(OC)c1 (configuration not stated),8,-6,-38,8.4*
CCC(=O)N/N=C/c1ccc(OS(=O)(=O)c2ccccc2)cc1,18*,-8,-2,0
CCOC(=O)c1c(NC(=S)NC(C)=O)sc(C)c1C,15,-4,0,2
COc1cc(/C=C/C(=O)O)cc(S(=O)(=O)NCCO)c1OC,3,-2,-14,3
CCOC(=O)N(C)S(=O)(=O)c1ccccc1[N+](=O)[O-],.,.,.,2
CCOc1ccc(N=Nc2cc(C(C)C)ccc2O)cc1,26*,-4,-48,10*
CC(C)(C)N=Cc1cc(-c2ccccc2)sc1O,41*,-6,7,3
Cc1ccc(S(=O)(=O)N2CCC(=O)N(C(COCc3cccc(C(F)(F)F)c3)Cc3ccccc3)CC2)cc1 (configuration not stated),4,20,-42,9.8*
Cc1cc(C)n(-c2ccc(C(=O)NC3CCCCC3)cc2)n1,.,.,.,1
Cn1[nH]c(C(F)(F)F)cc1=O,.,.,.,1
COc1ccc(-c2nc(C#N)c(NCCCn3ccnc3)o2)cc1OC,12,-12,1,0
Fc1ccc2nc3[nH]c4ccccc4c3nc2c1,3,-29,63*,8.9*
SMILES,Measles CPE,Yeast lifespan up,Yeast growth inh,RAM inhibit
C/C(=N\Nc1nc2ccccc2[nH]1)c1ccc(N2CCOCC2)cc1,.,.,.,0
CC(=O)N1c2ccccc2Nc2ccccc21,5,-5,-44,1
CCn1c2ccccc2c2cc(NC(=O)CC(C)=O)ccc21,11,-6,-26,2
CCCc1nn(C)c(C(=O)Nc2cccc(CC)c2)c1Cl,17,-3,-31,0
C/C(CCC(C)C)=N\NC(=S)Nc1cc(S(=O)(=O)N2CCOCC2)ccc1N1CCOCC1,.,.,.,2
COC(=O)c1cc(NC(=S)Nc2cc(Cl)cc(Cl)c2)cc(C(=O)OC)c1,7,27*,-32,2
CC(=O)Nc1ccc(C(=O)OCC(=O)N(Cc2ccccc2)C(C)(C)C)cc1,9,54*,-14,0
COC(=O)c1[nH]c2ccc(C)cc2c1NS(=O)(=O)c1ccc(F)c(C)c1,6,-23,-39,1
Cc1cc(NC(=O)c2ccc(C#N)cc2)on1,.,.,.,2
c1ccc(-c2nc(NCC3CCCO3)c3oc4ccccc4c3n2)cc1 (configuration not stated),80*,-13,-59,1
CS(=O)(=O)N1CCc2cc(-c3csc(NC(=O)Cc4ccccc4)n3)ccc21,118*,.,-46,1
Cc1ccc(-n2nnnc2-c2nc3ccccc3s2)cc1,7,0,-46,5
Cc1ccc(NC(=S)NNS(=O)(=O)c2ccc3ccccc3c2)cc1Cl,.,.,.,7
CCS(=O)(=O)N1Cc2ccccc2CC1C(=O)N1CCN(c2ccccc2)CC1 (configuration not stated),62*,-20,-5,-1
COc1ccc(C2C(C(=O)O)CC(=O)N2C2CCCCC2)cc1 (configuration not stated),48*,-4,-9,1
